Among the data in ChEMBL document CHEMBL1121375, “Synthesis and structure-function studies of melanocyte stimulating hormone analogues modified in the 2 and 4(7) positions: comparison of activities on frog skin melanophores and melanoma adenylate cyclase” (1980) are Potency values, retold here.

Square brackets hold non-standard residues; d marks the D form. Peptide text beside a SMILES is read from it. Nle = CCCC[C@H](N)C(=O)O

One test is filed under the species Mus musculus. Kind of test: Relative potency using melanoma adenylate cyclase bioassay system from S-91 melanoma tumors grown in DBA/2J mice. The format is functional. In short, it runs like this:
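Particulate membrane fraction from S-91 melanoma tumors; 100 μg membrane protein starts the reaction. Medium: 1 mM [α-³²P]ATP, 5 mM MgCl₂, 1 mM cAMP, 0.5 mM IBMX, 1 mM DTT, 20 mM creatine phosphate, 100 U/mL creatine phosphokinase, 10 μM GTP, 30 mM Tris-HCl pH 7.5. 10 min at 30 °C; [³²P]cAMP isolated and counted. Potency from half-maximal response relative to α-MSH.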

The test system of test [1] is Melanocortin receptor (Rana berlandieri). Kind of test: Relative potency using frog skin bioassay system.

In the case of `CCCC[C@H](NC(=O)[C@H](CO)NC(=O)[C@H](Cc1ccccc1)NC(=O)[C@H](CO)NC(C)=O)C(=O)N[C@@H](CCC(=O)O)C(=O)N[C@@H](Cc1c[nH]cn1)C(=O)N[C@@H](Cc1ccccc1)C(=O)N[C@@H](CCCN=C(N)N)C(=O)N[C@@H](Cc1c[nH]c2ccccc12)C(=O)NCC(=O)N[C@@H](CCCCN)C(=O)N1CCC[C@H]1C(=O)N[C@H](C(N)=O)C(C)C`, the Potency in the test listed under Mus musculus was found to be 0.9; in test [1], 0.82.

Regarding `CCCC[C@H](NC(=O)[C@H](CCCCN)NC(=O)[C@H](Cc1ccc(O)cc1)NC(=O)[C@@H]1CCCN1C(=O)CNC(=O)[C@H](CCC(=O)O)NC(=O)[C@@H](N)CC(=O)O)C(=O)N[C@@H](CCC(=O)O)C(=O)N[C@@H](Cc1c[nH]cn1)C(=O)N[C@@H](Cc1ccccc1)C(=O)N[C@@H](CCCN=C(N)N)C(=O)N[C@@H](Cc1c[nH]c2ccccc12)C(=O)NCC(=O)N[C@@H](CO)C(=O)N1CCC[C@H]1C(=O)N1CCC[C@H]1C(=O)N[C@@H](CCCCN)C(=O)N[C@@H](CC(=O)O)C(=O)O` (H-DEGPYK[Nle]EHFRWGSPPKD-OH), the figures for the Potency (in the test listed under Mus musculus; in test [1]) were 4.2 and 5.2, respectively.

Take H-DEGPYKMEHFRWGSPPKD-OH: the Potency worked out at 2.2 in the test listed under Mus musculus and 0.55 in test [1].
